# Assay outcomes as filed in PubChem.
# This is a sample that favours compounds with a hit; in the whole collection about 2.5% have one here.
# PG9 binder – binders of HIV-1 gp120 antibody PG9, primary screen, biochemical, TR-FRET. TR-FRET gp120-PG9 antibody binding. 0.43% of 360,000 active. AID 624416, 2012. HIV-1 gp120 / PG9 antibody interaction. inhibition, % at 6.7 µM; in the data active = inhibition above about 8.5%
# NTR1 agonist – agonists of human NTR1, primary screen, imaging, U2OS cells, beta-arrestin-GFP, high content. Neurotensin receptor type 1 (Homo sapiens), P30989. activation, % at 20 µM. NTR1-U2OS beta-arrestin-GFP spot imaging, agonist mode. 0.17% of 330,000 active;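 active = activation at or above 40% of the spot to cytoplasm intensity ratio, with at least 20 cells analyzed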;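 note: 0% = DMSO without peptide and 100% = 100 nM NTR1 peptide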
# MC4R barr agon – MC4R agonists recruiting beta-arrestin, primary screen, cell-based, luminescence, agonist arm of biased-ligand search | U2OS MC4R beta-arrestin complementation; percent of melanotan II response, DMSO zero | activation, % at 8.9 µM | 0.98% of 360,000 active;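 active = activation above a per-plate cutoff, the mean activation of sample wells on that plate plus 3 SD, cut at about 8% in these data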
# Target sequence (P32245 whole entry, looked up): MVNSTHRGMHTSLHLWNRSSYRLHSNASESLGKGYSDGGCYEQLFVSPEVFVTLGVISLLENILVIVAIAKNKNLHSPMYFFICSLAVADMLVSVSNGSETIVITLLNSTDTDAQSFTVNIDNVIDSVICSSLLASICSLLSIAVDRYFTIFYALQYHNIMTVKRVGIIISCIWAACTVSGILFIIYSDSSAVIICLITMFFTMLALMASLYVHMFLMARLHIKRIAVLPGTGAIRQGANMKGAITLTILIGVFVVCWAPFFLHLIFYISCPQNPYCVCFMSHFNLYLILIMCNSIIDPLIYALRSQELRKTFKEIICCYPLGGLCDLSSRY
# Rev-erbA mod – modulators of Rev-erb alpha DNA binding, primary screen, biochemical, FITC-DNA, fluorescence polarization, uHTS; activity, % at 10 µM; Rev-erbα–FITC-DNA binding, 90 min; 0.79% of 370,000 active; AID 1259318, 2017;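 active = activity above about 14%, limit read from the data; passing the limit was not always enough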;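 note: 0% = DMSO wells with 35 nM protein and 100% = DMSO wells with 750 nM protein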
# MC4R antagonist – MC4R antagonists of cAMP signaling, primary screen, cell-based, TR-FRET, antagonist arm of biased-ligand search | 0.48% of 360,000 active | AID 540295, 2011 | inhibition, % at 6.5 µM | Melanocortin receptor 4 (Homo sapiens), P32245 | MC4R-expressing cells, MTII-stimulated cAMP, LANCE TR-FRET;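 active = inhibition above its plate's cutoff, the mean of tested wells on that plate plus 3 SD, cut at about 29% in these data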;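 note: 0% = Melanotan II alone and 100% = Melanotan II plus saturating MCL0020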
#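 Assay system: U2OS-MC4R stable cell line; Also added: Melanotan II; Technique: Eu-cAMP/anti-cAMP TR-FRET, emission 671 nm; Times: 30-min compound, 1-h challenge, 1-h detection, room temperature.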
# NR1D1 mod conf – modulators of Rev-erb alpha DNA binding, confirmation, biochemical, FITC-DNA, fluorescence polarization, single point; 61% of 3,000 active; 90 min; AID 1259319, 2017; activation, % at 25 µM; shares compounds with Rev-erbA mod;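 active = activation at or above a set limit, or at least 3 SD above the negative control mean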;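 note: 0% = 35 nM protein with DMSO and 100% = 750 nM protein high control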
# RORg counter – modulation of RORgamma DNA binding, dose response, counter-screen for Rev-erb alpha modulator project, biochemical, fluorescence polarization, FITC-DNA; purified RORgamma protein-FITC-DNA binding; AID 1259320, 2017; 8% of 910 active; shares compounds with Rev-erbA mod; IC50, µM;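 active = Compounds whose fitted half-maximal concentration for disrupting protein-DNA binding is below 10 micromolar; the record names Rev-erb in its text, so the target is in doubt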
# Starred values were filed as active, the others as inactive; i = inactive; . = not tested or not shown.
SMILES,PG9 binder,NTR1 agonist,MC4R barr agon,Rev-erbA mod,MC4R antagonist,NR1D1 mod conf,others
Cc1ccc(NC(=O)OCCCN2C(=O)CCC23CCC(C)CC3)cc1C (stereo not drawn),.,.,.,1,.,.,
CCOC(=O)/C(C#N)=C\C=C1C=CN(C)C=C1,-25,-2,0,31*,-27,28*,
Cc1ccc2cc(CN(c3cccc(C)c3C)S(=O)(=O)c3ccccc3)c(=O)[nH]c2c1,-3,6,-1,20*,-10,-2,
c1nc(NCC2CC2)c2cc(-c3ccc4c(c3)OCO4)ccc2n1,.,.,.,-3,.,.,
O=C(OCCN1C(=O)c2cccc3c(N4CCOCC4)ccc(c23)C1=O)c1ccccc1Cl,0,.,-2,40*,-1,56*,RORg counter=>40
Cc1cc(Br)cn2c(Cc3ccccc3C(F)(F)F)c(-c3cccc(Cl)c3)nc12,1,.,.,24*,.,0,
COc1cccc(C2NC(=O)c3sc(=S)n(-c4ccccc4)c3N2)c1 (stereo not drawn),1,4,-2,2,2,.,
CCN(CC)C(=O)CC[C@H]1CC[C@]2(CCCN(Cc3nccn3C)C2)O1,.,.,.,1,.,.,
OCC(S)CS (stereo not drawn),.,.,.,10,.,.,
COC(=O)[C@@]12CCCCC3=C1N(CCC3)C(=O)[C@H]2CC(=O)NCc1ccc(OC)c(OC)c1,.,.,.,5,.,.,
C=C(C)C#CCNCc1ccccc1,.,.,.,-4,.,.,
CCOC(=O)c1c(NC(=O)CSc2nc3ccccc3c(=O)n2-c2ccccc2)sc(C(C)=O)c1C,1,-1,0,140*,9,15,
Cc1cc(N2CCCC2)ccc1/C=C1\NC(=S)N(C)C1=O,-13,-4,2,30*,7,50*,RORg counter=>40
COc1cccc(COC(=O)c2cc(S(=O)(=O)N3CCCCC3)ccc2N2CCOCC2)c1OC,-1,2,-3,20*,5,0,
COc1ccccc1N1N=C(C(=O)c2ccccc2)C2C(=O)N(c3ccc(Br)cc3)C(=O)C21 (stereo not drawn),0,0,0,29*,10,31*,RORg counter=>40
Cc1cccc(NC(=O)c2cc(NC(=O)c3ccccc3)ccc2N2CCCCC2)c1,1,7,-2,34*,-6,1,
COc1ccc(C(=O)Nc2ccc3oc(-c4cccc(F)c4)nc3c2)cc1OC,2,8,1,7,3,.,
COc1ccc2c(c1)CO[C@H]([C@H](O)CO)[C@H]2/C=C/c1ccccc1,.,.,.,15,.,.,
Cc1cc(N2CCN(c3ccccc3)CC2)n2ncnc2n1,-3,0,-2,-6,12,.,
N#Cc1c(-c2ccccc2)nc(SCC(=O)Nc2ccccc2)[nH]c1=O,4,.,-2,-2,10,.,
O=[N+]([O-])c1ccc2c(c1)Cc1cc(F)ccc1-2,4,.,-2,70*,-5,61*,RORg counter=>40
COc1cccc2sc3cc(C#Cc4ccccn4)ccc3c(=O)c12,-1,3,0,-8,2,.,
c1ccc(COc2cccc(-c3cc4nc(NCCN5CCOCC5)ccn4n3)c2)cc1,2,.,0,0,3,.,
C[C@H]1CN(C(=O)OC(C)(C)C)CCN1c1ccc(Br)c(C#N)c1,0,.,.,4,.,.,
Cc1c(C(=O)Nc2ccc(Cl)cc2)c2ccccn2c1C(=O)c1ccccc1,0,-1,-1,43*,-1,18*,
SMILES,PG9 binder,NTR1 agonist,MC4R barr agon,Rev-erbA mod,MC4R antagonist,NR1D1 mod conf,others
CC(C)COc1ccc(C(=O)Nc2scc(-c3ccc(Cl)cc3Cl)c2C(N)=O)cc1,-2,5,0,31*,6,29*,
COc1ccc(Cl)cc1C(=O)Nc1ccc(Br)c(C)n1,-3,11,0,28*,6,4,
COc1ccc(-c2nc3c4ccccc4ccn3c2C=O)cc1,-2,4,-1,53*,-1,93*,RORg counter=>40
COc1cccc(-c2cc3c(=O)n(-c4ccccc4)c(=S)[nH]c3s2)c1,6,1,-3,0,24,.,
CCN(CC)c1ccc2cc(-c3nc4ccccc4[nH]3)c(=O)oc2c1,.,-3,5,.,2,.,
C[C@@H]1CCN(C2CC2)S(=O)(=O)c2c(cccc2N2CC[C@H](O)C2)O1,.,.,.,-3,.,.,
COc1ccccc1-c1nnc(NC(=O)c2ccc3c(c2)OCO3)s1,3,2,-2,55*,-1,10,
COCCN1Cc2cc(C(=O)OC)c3c(c2C1=O)c1cc(F)ccc1n3S(=O)(=O)c1ccc(C)cc1,0,.,.,0,.,.,
Cc1c(C(=O)Nc2ccncc2)sc2nc(-c3ccc(F)cc3)cn12,-1,3,3,39*,-2,38*,RORg counter=>40
CCOC(=O)c1sc(NC(=O)C(C)C)c(C#N)c1C,3,0,0,47*,11,26*,
Cc1cccc(Cn2cc(COC(=O)Nc3ccc(F)cc3)nn2)c1,.,.,.,1,.,.,
COc1ccc(N2CCN(CC(=O)c3ccccc3)CC2)cc1,-1,-1,-2,-1,16,.,
CCCN1C(=O)c2n[nH]c(C)c2C1c1ccc2c(c1)OCO2 (stereo not drawn),0,.,.,5,.,.,
CCOc1ccccc1NC(=O)CSc1nc(N)c(C#N)cc1C#N,66*,-1,5,84*,9,46*,RORg counter=>40
CCOC(=O)c1cc2c(=O)c3ccccc3oc2nc1C,-3,1,0,53*,-1,44*,RORg counter=>40
S=C(Nc1ccc(Cl)c(Cl)c1)Nc1nnc(-c2ccncc2)s1,.,.,.,-24,.,.,
Cc1nnc(NC(=O)c2oc3c(ccc4ccccc43)c2C)s1,1,4,3,39*,-2,29*,
CCOC(=O)c1sc(NC(=O)CN2C(=O)NC3(CC(C)CC(C)(C)C3)C2=O)c(C(=O)OCC)c1C (stereo not drawn),-1,3,1,2,18,.,
N#Cc1ccc(-c2ccc(OCC(=O)Nc3cccnc3)cc2)cc1,1,3,-3,5,11,.,
COc1ccc(N2CCN(CCNS(=O)(=O)c3c(C(C)C)cc(C(C)C)cc3C(C)C)CC2)cc1,.,.,.,-1,.,.,
